# Compound activity as filed in PubChem.
# H69AR inhibit – proliferation blockers of H69AR lung cancer cells, primary screen, cell-based, human, 86K library; H69AR lung tumor viability, ATP luminescence, 72 h; hits give low values; viability, % at 10 µM; hit rate 6% among 85,000;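 active means viability at or below 40%; inactive means viability above 40%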;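 further: multidrug resistant small cell line overexpressing MRP-1 efflux transporter; 100% = mean luminescence of untreated control wells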
# HCT116 bCat-KO – primary screen for growth suppressors in beta-catenin knockout HCT116 cells (colon tumor, human); HCT116 beta-catenin knockout viability, CellTiter-Glo, 60 h; hits give low values; viability, % at 10 µM; hit rate 1.5% among 140,000; AID 818, 2007;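 active means viability at or under a set limit, the compound median less 4 SD, cut at about 6% in these data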;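 further: 0% = Hyamine 1622 control at 20 µM and 100% = untreated cell control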
# Lung fibro prol – antiproliferative effect on LL 47 fibroblasts – human, LL 47 cells, CellTiter-Glo luminescence, primary screen. LL 47 human lung fibroblast viability, ATP luminescence; hits give low values. viability, % at 10 µM. hit rate 1.1% among 85,000. AID 719, 2007;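 active means viability at or below 50% in the single dose screen; inactive means viability above 50%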;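 further: compound exposure lasted 72 h before the ATP readout; 100% = median luminescence of untreated cell-only wells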
#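 Test system: LL 47 human lung fibroblasts / Quantity: 1,150 cells in each well / Medium: IMEM growth medium with 15% fetal bovine serum / Incubation: 72 h compound exposure at 37 °C after overnight plating / Detection: CellTiter-Glo luminescence measuring cellular ATP / Read-out: % viability versus median cells-only luminescence / Benchmarks: cell-only wells, no compound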
# HUVEC prolif 384 – inhibitors of HUVEC proliferation, primary screen, cell-based, 384-well. CellTiter-Glo luminescence, 72 h; hits give low values. viability, % at 10 µM (by protocol). hit rate 1.1% among 86,000. AID 648, 2007;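 active means viability at or below 30%; inactive means viability above 30%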;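 further: 100% = median luminescence of DMSO-only cell control wells on each plate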
# HCT116 PTEN-null – growth suppression of PTEN-null HCT116, primary screen, cell-based, CellTiter-Glo. HCT116 PTEN-null viability, 60 h; hits give low values. viability, % at 10 µM. hit rate 1.2% among 140,000. AID 827, 2007;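 active means viability at or below a set limit, 4 SD under the median of all tested compounds, cut at about 3.7% in these data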;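 further: PTEN knockout HCT116 line with beta catenin targeted HCT116 as companion control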
# Cav32 inh – Cav3.2 calcium influx blockers – cell-based, Fluo-4 calcium fluorescence, FDSS, MLSMR library, primary screen | Voltage-dependent T-type calcium channel subunit alpha-1H (Homo sapiens), O95180 | Cav3.2-expressing cells; hits give low values | B-score at 10 µM | hit rate 4% among 100,000;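 active means single-dose well whose peak fluorescence ratio is a statistical outlier from its plate by either plate-standardised score or position-corrected B-score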
# Target sequence (O95180 whole entry, looked up): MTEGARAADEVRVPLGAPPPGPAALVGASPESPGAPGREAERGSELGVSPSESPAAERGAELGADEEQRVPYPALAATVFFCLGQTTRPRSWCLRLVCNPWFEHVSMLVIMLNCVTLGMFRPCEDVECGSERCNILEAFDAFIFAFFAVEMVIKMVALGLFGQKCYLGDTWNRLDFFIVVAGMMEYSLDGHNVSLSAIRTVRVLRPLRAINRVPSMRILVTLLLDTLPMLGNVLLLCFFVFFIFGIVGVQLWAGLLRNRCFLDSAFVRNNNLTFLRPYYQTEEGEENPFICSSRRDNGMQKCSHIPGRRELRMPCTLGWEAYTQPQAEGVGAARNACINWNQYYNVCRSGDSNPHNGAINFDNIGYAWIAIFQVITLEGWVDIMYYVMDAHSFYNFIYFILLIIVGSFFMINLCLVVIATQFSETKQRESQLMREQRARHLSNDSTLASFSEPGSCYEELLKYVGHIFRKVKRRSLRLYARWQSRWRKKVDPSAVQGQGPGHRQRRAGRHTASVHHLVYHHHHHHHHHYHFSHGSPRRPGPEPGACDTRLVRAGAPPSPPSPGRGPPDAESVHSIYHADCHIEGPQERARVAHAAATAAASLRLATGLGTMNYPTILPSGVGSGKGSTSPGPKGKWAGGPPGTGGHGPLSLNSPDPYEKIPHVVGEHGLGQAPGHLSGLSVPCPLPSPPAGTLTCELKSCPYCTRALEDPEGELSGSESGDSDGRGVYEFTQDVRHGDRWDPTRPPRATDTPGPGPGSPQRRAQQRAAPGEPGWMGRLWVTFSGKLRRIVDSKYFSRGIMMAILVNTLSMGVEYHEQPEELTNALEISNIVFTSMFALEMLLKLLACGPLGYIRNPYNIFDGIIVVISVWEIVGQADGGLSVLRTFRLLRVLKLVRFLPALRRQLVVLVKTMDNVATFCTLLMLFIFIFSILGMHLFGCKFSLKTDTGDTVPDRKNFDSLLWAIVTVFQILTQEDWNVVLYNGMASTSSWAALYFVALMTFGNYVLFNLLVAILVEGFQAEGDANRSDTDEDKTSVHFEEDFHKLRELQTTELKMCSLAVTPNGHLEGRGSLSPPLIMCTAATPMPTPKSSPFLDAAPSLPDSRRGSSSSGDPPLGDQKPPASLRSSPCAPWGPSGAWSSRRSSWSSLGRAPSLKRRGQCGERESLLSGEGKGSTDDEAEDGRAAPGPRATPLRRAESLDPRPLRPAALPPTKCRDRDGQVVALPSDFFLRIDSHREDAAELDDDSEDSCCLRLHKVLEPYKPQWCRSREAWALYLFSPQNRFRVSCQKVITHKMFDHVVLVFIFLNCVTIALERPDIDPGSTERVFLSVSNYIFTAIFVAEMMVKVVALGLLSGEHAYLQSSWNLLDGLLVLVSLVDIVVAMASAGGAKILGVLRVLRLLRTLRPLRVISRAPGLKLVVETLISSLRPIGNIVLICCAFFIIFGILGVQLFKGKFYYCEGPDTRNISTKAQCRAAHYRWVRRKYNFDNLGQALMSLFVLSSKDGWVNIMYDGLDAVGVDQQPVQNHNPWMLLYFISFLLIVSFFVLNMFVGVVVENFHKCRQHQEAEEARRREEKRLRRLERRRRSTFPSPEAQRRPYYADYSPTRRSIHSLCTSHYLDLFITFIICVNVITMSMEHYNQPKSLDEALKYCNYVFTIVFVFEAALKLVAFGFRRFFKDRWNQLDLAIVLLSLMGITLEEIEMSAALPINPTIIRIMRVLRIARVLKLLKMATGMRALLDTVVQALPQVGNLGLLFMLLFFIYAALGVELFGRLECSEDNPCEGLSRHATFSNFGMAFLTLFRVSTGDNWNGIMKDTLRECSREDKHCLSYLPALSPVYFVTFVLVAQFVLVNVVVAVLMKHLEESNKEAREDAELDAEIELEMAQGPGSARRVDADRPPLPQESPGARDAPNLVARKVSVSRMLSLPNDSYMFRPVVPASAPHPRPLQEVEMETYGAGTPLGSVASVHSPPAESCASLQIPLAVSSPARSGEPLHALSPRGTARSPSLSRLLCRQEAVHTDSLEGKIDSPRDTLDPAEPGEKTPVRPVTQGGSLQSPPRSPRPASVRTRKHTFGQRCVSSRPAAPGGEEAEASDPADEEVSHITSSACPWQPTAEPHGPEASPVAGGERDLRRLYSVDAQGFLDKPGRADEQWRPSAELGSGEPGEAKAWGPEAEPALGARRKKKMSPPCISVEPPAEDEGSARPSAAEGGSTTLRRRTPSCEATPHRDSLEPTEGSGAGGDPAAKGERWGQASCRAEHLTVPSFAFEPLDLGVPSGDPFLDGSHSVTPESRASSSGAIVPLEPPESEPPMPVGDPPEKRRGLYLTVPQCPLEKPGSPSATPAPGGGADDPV
# The depositor's hits bear a star; nt = not tested or not shown. Compounds with a hit are over-represented: about 7.1% of the library has one in this group of screens.
SMILES,H69AR inhibit,HCT116 bCat-KO,Lung fibro prol,HUVEC prolif 384,HCT116 PTEN-null,Cav32 inh
COc1ccc2c(c1)CCc1c(C(=O)NCc3ccc(Cl)cc3)noc1-2,51,82,105,89,99,0.74
CCC(=O)OCc1c(C(F)(F)F)nn(C)c1Sc1ccc(F)cc1,nt,100,nt,nt,102,-7.5*
Fc1ccc(-n2c(Cc3ccccc3)nnc2SCc2nc(-c3cccs3)no2)cc1,59,48,102,103,66,-3.1
COC(=O)c1ccccc1NC(=S)NC(NC(=O)c1ccco1)C(Cl)(Cl)Cl (stereo not drawn),nt,86,nt,nt,102,-1.1
O=C(CSCc1cccc(Br)c1)N/N=C/c1ccc2c(c1)OCO2,nt,95,nt,nt,83,-5.4*
O=c1oc2ccccc2cc1NCc1ccccc1O,70,84,95,91,92,-5.2*
COc1cccc(C2=NOC(C(=O)NCc3ccccc3)C2)c1 (stereo not drawn),26*,92,97,63,83,nt
Cc1nn(-c2ccccc2)c(=S)c2ccccc12,nt,95,nt,nt,93,nt
COc1cc(CN(C(=O)c2ccco2)c2ccc(C)cc2)ccc1O,73,85,101,90,96,-0.16
NNc1ncnc2c1cnn2-c1ccccc1,20*,76,91,73,77,2.5
O=C(O)CN=C(NS(=O)(=O)c1ccccc1)c1ccccc1,nt,94,nt,nt,99,0.7
Cc1cc(C)c2nc(N3CCC(C(=O)NCCCN4CCCCC4)CC3)sc2c1,58,3.1*,2.7*,4.0*,2.3*,0.11
CCOC(=O)N1CCN(S(=O)(=O)c2ccc(C)cc2)C1c1ccccc1 (stereo not drawn),88,55,94,93,55,-4.1*
COc1ccc(NC(=O)Nc2nnc(N3CCC(C)CC3)s2)cc1OC,37*,98,94,83,90,nt
CC(=O)c1ccc(NC(=S)NNC(=O)c2ccncc2)cc1,nt,90,nt,nt,90,nt
CC(C)c1cc(C(=O)NNC(=S)NCc2ccco2)c(O)c(C(C)C)c1,nt,52,nt,nt,51,nt
COc1ccc2nc(NC(=O)c3cccnc3SC)sc2c1,nt,84,nt,nt,88,nt
CCOC(=O)CSC1=NC(=O)/C(=C/c2ccc(OC)cc2)S1,nt,94,nt,nt,97,nt
O=C(Nc1cc(N2CCOCC2)ncn1)NC1(C(F)(F)F)Oc2ccccc2O1,27*,60,89,68,67,0.43
COc1cc(C2C(C#N)=C(N)Oc3cc(O)ccc32)cc2c1OCO2 (stereo not drawn),24*,67,89,42,62,-3.7
COc1ccc(/C=N/NC(=O)c2ccoc2C)cc1COc1ccc(Cl)cc1,nt,14,nt,nt,10,-6.5*
COc1ccc(CCNC(=O)c2nnc(Cc3ccc(Cl)cc3)o2)cc1OC,97,89,100,95,91,-3.6*
O=C(CC1c2ccccc2Oc2ccccc21)N1CCN(c2ccccn2)CC1,38*,62,110,97,57,-1.9
CN(C)c1nc2ccc(OCCN3CCCCC3)cc2s1,89,92,107,92,98,0.53
CN1CCN(c2cc(-c3ccccc3)nc3cc(-c4ccc(F)cc4)nn23)CC1,nt,3.8*,nt,nt,1.3*,0.77
SMILES,H69AR inhibit,HCT116 bCat-KO,Lung fibro prol,HUVEC prolif 384,HCT116 PTEN-null,Cav32 inh
Cn1ncc(C#N)c1/N=C/N(Cc1ccccc1)Cc1ccccc1,100,29,89,106,36,-8.4*
COc1ccccc1CNC(=O)c1csc(Cc2ccc(Cl)cc2)n1,nt,73,nt,nt,73,-8*
Cc1ccccc1OCC(=O)OC(C(=O)c1ccccc1)c1ccccc1 (stereo not drawn),nt,93,nt,nt,105,nt
CCOc1ccccc1-c1nc(-c2cc3ccc(C)cc3[nH]c2=O)no1,40*,87,100,89,76,-2.5
CCN(CC)S(=O)(=O)c1cccc(C(=O)NC(C(=O)Nc2nnc(C)s2)C(C)C)c1 (stereo not drawn),97,93,90,94,93,0.73
O=C(O)C1C2C=CC(C2)C1C(=O)Nc1ccc(C(=O)N2CCCCC2)cc1 (stereo not drawn),92,87,94,92,94,nt
CCn1c(SCc2nc(-c3ccc(OC)c(OC)c3)no2)nnc1-c1cccs1,97,89,99,107,83,0.49
COc1cccc(NC2c3ccccc3C(=O)N2Cc2ccco2)c1 (stereo not drawn),57,85,90,99,86,-2.4
O=C(COC(=O)C(Cc1ccccc1)NC(=O)c1ccc(Cl)cc1)c1ccc(Cl)cc1 (stereo not drawn),nt,91,nt,nt,98,nt
COCCOC(=O)c1c(C)oc2ccc(OCc3cc(C(=O)OC)oc3C)cc12,61,24,95,63,34,-1.4
CCN1CCN(C(c2ccc(OC)c(OC)c2)c2nnnn2C(C)(C)C)CC1 (stereo not drawn),98,97,102,96,97,nt
Cn1c(=O)c2c(nc(NCc3ccc4c(c3)OCO4)n2Cc2ccccc2Cl)n(C)c1=O,38*,81,89,65,93,0.45
O=C(CSc1nnc(SCC(=O)NCc2ccc3c(c2)OCO3)s1)NCc1ccc2c(c1)OCO2,nt,101,nt,nt,103,0.27
Cn1c(=O)c2c(SCc3ccccn3)nc(CC(C)(C)C)nc2n(C)c1=O,63,85,91,81,75,-5.9*
CC1CN(S(=O)(=O)c2ccc(NC(=O)c3cc(-c4ccccc4O)n[nH]3)cc2)CC(C)O1 (stereo not drawn),12*,17,74,55,8,-0.91
COc1ccc2c(c1)CCc1c(C(=O)Nc3cc(C)n(Cc4ccc(Cl)cc4)n3)noc1-2,5.3*,91,60,52,87,0.58
Cc1ccc(NC(=O)c2ccc(N/N=C/c3cccc(O)c3)c([N+](=O)[O-])c2)cc1,nt,2.9*,nt,nt,1.9*,0.61
O=C(CSc1nnc(SCc2cccc3ccccc23)s1)N/N=C/c1c[nH]c2ccccc12,nt,77,nt,nt,64,nt
COc1cc2c(cc1NC(=O)CSc1nnc(Cc3cccs3)n1Cc1ccco1)oc1ccccc12,37*,40,92,78,46,-3.1
COc1ccc(OC)c(NC(=O)c2c(NC(=O)CNCc3ccco3)sc3c2CCC3)c1,16*,90,78,80,79,2.1
CCCCN1C(=O)C(O)=C(C(C)=O)C1c1ccccc1 (stereo not drawn),107,100,102,105,113,0.88
COC(=O)c1ccc2c(c1)N(Cc1nc(-c3ccc(Cl)cc3)oc1C)C(=O)C1CCCN21 (stereo not drawn),15*,nt,96,87,nt,nt
CC(=O)c1c(C)nc2sc3c(=N)n(N)cnc3c2c1-c1ccc(Cl)cc1,nt,43,nt,nt,59,nt
N#C/C(=C(/O)CN1CCOCC1)c1nc(-c2ccccc2)cs1,84,94,96,102,96,-0.037
CCCCCc1nc2sc3c(c2c(=O)n1NC(=O)c1ccc([N+](=O)[O-])cc1)CC(C)(C)OC3,nt,62,nt,nt,62,nt
